# UPR CHOP act: apoptotic UPR (CHOP) activation. CHO-CHOP luciferase reporter, luminescence; percent of tunicamycin response over DMSO baseline. activation, % at 10 µM. 330,000 tested, 0.34% active;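 active = at 10 µM dose, activation of 40% or more, normalized to positive control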
#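 Test system: CHO CHOP reporter cells. Input: 500 CHO-CHOP cells per well. Medium: F12 with 10% FBS. Technique: luciferase luminescence. Measure: percent activation relative to tunicamycin control. Dosing: 10 µM compound, 0.5% DMSO. Timing: 16-18 h cell attachment, then 6 h compound exposure, 37 °C.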
# NOD2-RIPK2 inh: NOD2-RIPK2 protein interaction inhibition; CHO BLA complementation NOD2-RIPK2, CCF4 ratio; inhibition, % at 4.98 µM; 360,000 tested, 0.38% active; AID 624267; in the data active = inhibition above about 21%
# CHOP inhibitor: blocks CHOP induction under ER stress. CHO-K1 CHOP-promoter luciferase, tunicamycin-induced, 15-18 h. inhibition, % at 10 µM. 220,000 tested, 3.8% active;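 active = compounds that reduced the stress-induced luciferase reporter signal by more than about 70% of percent inhibition, limit read from the data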
# TLR4-MyD88 BLA: inhibitors of human TLR4-MyD88 binding; inhibition, % at 8.4 µM; HeLa CL3-4 TLR4/MyD88 BLA complementation, FRET ratio; 200,000 tested, 0.18% active; in the data active = inhibition above about 25%
# UPR XBP1 act: activators of adaptive arm of unfolded protein response (XBP1) | activation, % at 20 µM | CHO-XBP1 luciferase reporter, IRE1-XBP1 UPR activation, luminescence; percent of tunicamycin response, DMSO as zero | 330,000 tested, 0.33% active;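 active = versus positive control, 20 µM dose yields 30% or more activation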
#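 Test system: CHO-XBP1 luciferase reporter cells | Buffer or medium: Serum-containing F12 medium, 10% FBS | Schedule: 6 h compound exposure at 37 °C, 5% CO2 | Detection: Steady-Glo luciferase glow luminescence, 10 min after reagent addition | Read-out basis: Activation, % of tunicamycin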
# TLR9-MyD88 inh: blocks human TLR9 binding to MyD88; Q9NR96+Q99836; CHO BLA complementation TLR9-MyD88, CCF4 FRET ratio; inhibition, % at 4.98 µM; 340,000 tested, 0.21% active;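 active = inhibition above the mean over all tested compounds plus 3 SD, cut at about 21% in these data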
# Hits are given with their value; i = inactive; nt = not tested or not shown. Shown is part of a subset that was picked to be rich in hits.
SMILES,UPR CHOP act,NOD2-RIPK2 inh,CHOP inhibitor,TLR4-MyD88 BLA,UPR XBP1 act,TLR9-MyD88 inh
COc1ccc(C(=O)NCCNc2nc3c(C)cccc3cc2C#N)cc1,i,i,nt,nt,i,i
O=C(O)Cc1ccc(C(=O)c2ccccc2F)s1,i,i,i,i,i,i
COc1ccc(NC(=O)Cn2c(=O)n(CC(=O)NCc3ccco3)c(=O)c3ccccc32)cc1,i,i,i,i,i,i
Cc1nn(-c2ccccn2)c2c1C(c1c(F)cccc1Cl)C1=C(N2)c2ccccc2C1=O (stereo not drawn),i,nt,i,i,i,nt
CC(C)Cc1cc(C(=O)Nc2sc3c(c2C#N)CCCC3)no1,i,i,77,i,i,i
COC(=O)n1c(=S)oc2cc(Cl)ccc21,i,nt,90,i,i,nt
S=c1[nH]nc(CSc2nc3ccccc3s2)n1C1CCCCC1,i,i,87,i,i,i
Cc1cc(Cl)ccc1NC(=O)CN1CCCC1,i,i,nt,nt,i,i
COc1ccc(Nc2nc(NCCN3CCOCC3)nc(Nc3ccc(OC)cc3)n2)cc1,i,i,nt,nt,i,i
O=C1c2[nH]c3ccccc3c2CC1N1C(=O)c2ccccc2C1=O (stereo not drawn),nt,i,nt,nt,nt,i
Cc1cccc(NC(=O)c2cc([N+](=O)[O-])ccc2Cl)c1O,nt,i,i,i,nt,i
Cc1csc(SCC(=O)c2cc(C)n(Cc3cccs3)c2C)n1,i,i,76.5,i,i,i
COC(=O)c1cc(NC(=O)Nc2cc(OC)ccc2OC)cc(C(=O)OC)c1,i,i,78,i,i,i
Cc1[nH]c2ccccc2c1C1C(c2ccccc2)=NN=C(C(C)C)N1O (stereo not drawn),i,i,71.6,i,i,i
O=C(CN1CCCCC1)Nc1ccc(NC(=O)c2ccc(Cl)cc2)cc1Cl,i,i,85,i,i,i
CC(C)(O)C#Cc1ccc([C@@H]2C[C@H]3CN(c4ccccc4)C(=O)[C@]34CCCN24)s1,i,i,95.3,i,i,i
COc1cc2c(cc1NC(=O)COC(=O)c1ccc(C(C)(C)C)cc1)oc1ccccc12,i,i,78,i,i,i
CC(C)(C)C1CCC2(CC1)C(C#N)=C(SCC(=O)NC1CCCCC1)NC(=O)C2C#N (stereo not drawn),i,i,81,i,i,i
Cc1c(NC(=O)NCCN2C(=O)C3C4C=CC(C4)C3C2=O)c(=O)n(-c2ccccc2)n1C (stereo not drawn),i,i,i,i,i,i
Cc1ccccc1NCC(=O)c1ccc(Br)cc1,i,i,70,i,i,i
Cc1cc(C)cc(NC(=O)N2CCC(c3nc4ccccc4o3)CC2)c1,i,i,74,i,i,i
Cc1c(C)n(C(=O)CSc2nc3ccccc3[nH]2)c2ccccc12,i,i,80,i,i,i
CC(C)(C)NC(=O)C(C1CC1)n1c(=O)c(-c2ccccc2)nc2ccccc21 (stereo not drawn),nt,i,nt,nt,nt,nt
Cc1cc(N2CCN(c3ccc(C(F)(F)F)cc3[N+](=O)[O-])CC2)c2ccccc2n1,i,i,nt,nt,i,i
CCN=C1SC(CC(=O)Nc2sc3c(c2C#N)CCCC3)C(=O)N1CC (stereo not drawn),i,i,92,i,i,i
SMILES,UPR CHOP act,NOD2-RIPK2 inh,CHOP inhibitor,TLR4-MyD88 BLA,UPR XBP1 act,TLR9-MyD88 inh
O=C(CCCN1C(=O)/C(=C/c2ccccc2Cl)SC1=S)NNC(=O)c1ccccc1,i,i,86,i,i,i
CCOC(=O)c1nnn(-c2nonc2-n2cccc2)c1CN1CCCCC1,i,i,87,i,i,i
Cc1ccc(SCCC(=O)NCCSCc2ccccc2C)cc1,i,i,i,i,i,i
c1ccc(-c2csc(Nc3ccc4c(c3)OCCO4)n2)cc1,i,i,90,i,i,i
Cc1ccc(-n2c(-c3ccncc3)nnc2-c2cccs2)cc1,i,i,nt,i,i,i
Cc1ccc(N2CC(C(=O)Nc3cccnc3)CC2=O)cc1C (stereo not drawn),i,i,nt,nt,i,i
COc1cccc(Nc2ncccc2C(=O)Nc2ccccc2)c1,i,i,85,i,i,i
O=C(Cn1nnc(-c2ccc(Cl)cc2)n1)NCC1CCCCC1,i,i,90,i,i,i
CCOC(=O)c1cc2c(=O)n3ccccc3nc2n(Cc2ccco2)c1=NC(=O)c1ccccc1OC,i,i,72,i,i,i
CCc1ccc(C(C)NC(=O)/C(C#N)=C\c2cn[nH]c2-c2ccccc2)cc1 (stereo not drawn),i,i,78,i,i,i
Cc1cc(Br)cn2c(Cc3cccc(F)c3)c(-c3ccc(Cl)cc3)nc12,nt,i,nt,nt,nt,nt
CCN(CC)S(=O)(=O)c1ccc(C)c(NC(=S)N2CCN(C/C=C/c3ccccc3)CC2)c1,i,i,81,i,i,i
CCOCCCNC(=O)CSc1nc2nc(C)c(Cc3ccccc3)c(C)n2n1,i,i,i,i,i,i
CCc1ccccc1OCC(=O)Nc1nc(-c2cccnc2)cs1,i,i,i,i,i,i
COc1ccc(C2CC(O)(c3ccccc3)Oc3cc(OC)cc(OC)c32)cc1 (stereo not drawn),i,i,85,nt,i,i
CCC1(CC)SC(N)=NC1=O,nt,i,nt,nt,nt,i
CCn1nc(C)cc1-c1nnc(SCC(=O)Nc2ccccc2)n1CCCOC,i,i,i,nt,i,i
O=C1CCCC(=O)N1c1ccc(N2CCN(c3ccc([N+](=O)[O-])cc3)CC2)c([N+](=O)[O-])c1,i,nt,i,i,i,nt
O=C(OC(C(=O)NCc1ccco1)C(OC(=O)c1ccccc1)C(=O)NCc1ccco1)c1ccccc1 (stereo not drawn),i,i,94,i,i,i
CC#C[C@@H](CC)c1ccc2ccn(C)c2c1,i,i,nt,nt,i,i
COc1ccc(O)c(C(=O)CC(=O)c2ccccc2)c1,i,nt,93,i,i,nt
COc1ccc(CCNC(=O)CCCN2C(=O)c3ccccc3C2=O)cc1,i,i,i,i,i,nt

# Screens deposited in PubChem by several laboratories.
